ChEMBL document CHEMBL1124390, “Synthesis and antiviral activity of phosphonoacetic and phosphonoformic acid esters of 5-bromo-2'-deoxyuridine and related pyrimidine nucleosides and acyclonucleosides” (1989)

Legend:
Format in all cases: functional
Human alphaherpesvirus 2 = experiment: Concentration required to reduce the number of viral plaques […] cell monolayers of herpes simplex virus type 2.
Outline: (§1)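 Plaque-reduction assay on Vero monkey kidney cells grown in DMEM + 10% v/v newborn bovine serum. HSV-1 strain HFEM or HSV-2 strain 3345, 50 pfu in duplicate, adsorbed at 4 °C to drained monolayers. Serum-free medium with carboxymethylcellulose plus compound dilution series added; 3 days at 37 °C. Formaldehyde fixation, Giemsa stain; ID50 interpolated from plotted results.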

Human alphaherpesvirus 1 [1] = experiment: Concentration required to reduce the number of viral plaques […] cell monolayers of herpes simplex virus type 1.; outline: as §1
Human alphaherpesvirus 1 [2] = experiment: Concentration required to protect 50% of mice against a systemic infection of HSV-1.
Outline: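 Swiss albino mice (9-12 g) given test substance 0.5 mL ip at -24, 0 and +24 h relative to infection (three treatments); controls got 0.5 mL water ip on the same schedule. Infection ip with approx 10x LD50 of HSV-1. Survivors counted on day 21; PD50 derived by Reed-Muench method.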

Row | Compound | ID50 (Human alphaherpesvirus 2) [µM] | ID50 (Human alphaherpesvirus 1 [1]) [µM] | PD50 (Human alphaherpesvirus 1 [2]) [mM/kg]
1 | Cc1cn([C@@H]2O[C@H](CO)[C@@H](O)[C@@H]2O)c(=O)[nH]c1=O | 19 | 10 | –
2 | Nc1nc(O)c2ncn(COCCOP(=O)(O)CC(=O)O)c2n1 | 1500 | 1800 | –
3 | Nc1ncnc2c1ncn2[C@@H]1O[C@H](COP(=O)(O)CC(=O)O)[C@@H](O)[C@@H]1O | >2000 | >2000 | 0.53
4 | Nc1ncnc2c1ncn2[C@@H]1O[C@H](COP(=O)(O)CC(=O)O)[C@@H](O)[C@H]1O | – | 580 | 0.4
5 | C=Cc1cn([C@H]2C[C@H](O)[C@@H](CO)O2)c(=O)[nH]c1=O | 2 | 0.8 | –
6 | C#Cc1cn([C@H]2C[C@H](O)[C@@H](CO)O2)c(=O)[nH]c1=O | 11 | 11 | –
7 | O=c1[nH]c(=O)n([C@@H]2O[C@H](CO)[C@@H](O)[C@@H]2O)cc1Br | 5.9 | 5 | –
8 | O=C(CP(=O)(O)O)OC[C@H]1O[C@@H](n2cc(Br)c(=O)[nH]c2=O)C[C@@H]1O | 7.4 | 12 | –
9 | O=C(O)CP(=O)(O)OC[C@H]1O[C@@H](n2cc(/C=C/Br)c(=O)[nH]c2=O)C[C@@H]1O | 1000 | 2.7 | –
10 | C#Cc1cn([C@H]2C[C@H](O)[C@@H](COP(=O)(O)CC(=O)O)O2)c(=O)[nH]c1=O | >200 | >200 | –
11 | O=C(O)P(=O)(O)OC[C@H]1O[C@@H](n2cc(Br)c(=O)[nH]c2=O)C[C@@H]1O | 0.44 | 4.6 | –
12 | Nc1ncnc2c1ncn2[C@H]1C[C@H](O)[C@@H](COP(=O)(O)CC(=O)O)O1 | >2000 | >2000 | 1.05
13 | O=C(O)CP(=O)(O)OC[C@H]1O[C@@H](n2cc(I)c(=O)[nH]c2=O)C[C@@H]1O | 10 | 40 | 0.21
14 | Nc1nc(=O)n([C@H]2C[C@H](O)[C@@H](COP(=O)(O)CC(=O)O)O2)cc1Br | 15 | 72 | –
15 | C=Cc1cn([C@H]2C[C@H](O)[C@@H](COP(=O)(O)CC(=O)O)O2)c(=O)[nH]c1=O | 50 | 14 | –
16 | Cc1cn([C@H]2C[C@H](O)[C@@H](COP(=O)(O)CC(=O)O)O2)c(=O)[nH]c1=O | 160 | 400 | 0.45
17 | O=C(O)CP(=O)(O)OC[C@H]1O[C@@H](n2cc(Br)c(=O)[nH]c2=O)C[C@@H]1O | 1.2 | 16 | 0.2
18 | CCc1cn([C@H]2C[C@H](O)[C@@H](COP(=O)(O)CC(=O)O)O2)c(=O)[nH]c1=O | 700 | 300 | –
19 | Nc1ncc([C@@H]2O[C@H](COP(=O)(O)CC(=O)O)[C@@H](O)[C@H]2O)c(=O)[nH]1 | 770 | 780 | –

Row | Compound | ID50 (Human alphaherpesvirus 2) [µM] | ID50 (Human alphaherpesvirus 1 [1]) [µM] | PD50 (Human alphaherpesvirus 1 [2]) [mM/kg]
20 | Nc1nc(=O)n([C@H]2C[C@H](O)[C@@H](CO)O2)cc1Br | 0.15 | 1.5 | –
21 | Nc1nc(O)c2ncn(C3O[C@H](COP(=O)(O)CC(=O)O)[C@@H](O)[C@H]3O)c2n1 (stereo partly specified) | >2000 | >2000 | 0.36
22 | CC(=O)c1cn(C2O[C@H](COP(=O)(O)CC(=O)O)[C@@H](O)[C@@H]2O)c(=O)[nH]c1=O (stereo partly specified) | >2000 | >2000 | –
23 | O=C(O)CP(=O)(O)OC[C@H]1OC(n2cc(I)c(=O)[nH]c2=O)[C@@H](O)[C@@H]1O (stereo partly specified) | >2000 | >2000 | –
24 | Cc1cn(C2O[C@H](COP(=O)(O)CC(=O)O)[C@@H](O)[C@@H]2O)c(=O)[nH]c1=O (stereo partly specified) | >2000 | >2000 | –
25 | Nc1ccn(C2O[C@H](COP(=O)(O)CC(=O)O)[C@@H](O)[C@H]2O)c(=O)n1 (stereo partly specified) | 1200 | 1600 | –
26 | O=c1[nH]c(=O)n(C2O[C@H](CO)[C@@H](O)[C@@H]2O)cc1I (stereo partly specified) | 60 | 13 | –
27 | O=C(O)CP(=O)(O)OC[C@H]1OC(n2ccc(=O)[nH]c2=O)[C@H](O)[C@@H]1O (stereo partly specified) | – | 300 | 0.31
28 | O=C(O)CP(=O)(O)OC[C@H]1OC(n2cc(Br)c(=O)[nH]c2=O)[C@@H](O)[C@@H]1O (stereo partly specified) | >2000 | >2000 | –
29 | C=Cc1cn(C2O[C@H](COP(=O)(O)CC(=O)O)[C@@H](O)[C@@H]2O)c(=O)[nH]c1=O (stereo partly specified) | >2000 | >2000 | –
30 | Nc1nc2c(ncn2COCCO)c(=O)[nH]1 [ACYCLOVIR] | 2.2 | 1.3 | –
31 | O=c1[nH]c(=O)n([C@H]2C[C@H](O)[C@@H](CO)O2)cc1/C=C/Br [BRIVUDINE] | 4.2 | 0.6 | –
32 | O=c1[nH]c(=O)n([C@H]2C[C@H](O)[C@@H](CO)O2)cc1Br [BROXURIDINE] | 0.7 | 2 | –
33 | CCc1cn([C@H]2C[C@H](O)[C@@H](CO)O2)c(=O)[nH]c1=O [EDOXUDINE] | 23 | 40 | –
34 | O=C(O)P(=O)(O)O [FOSCARNET] | 120 | 130 | –
35 | O=C(O)CP(=O)(O)O [FOSFONET] | 240 | 230 | 0.67
36 | O=c1[nH]c(=O)n([C@H]2C[C@H](O)[C@@H](CO)O2)cc1I [IDOXURIDINE] | 2.3 | 2 | –
37 | Nc1ncnc2c1ncn2[C@@H]1O[C@H](CO)[C@@H](O)[C@@H]1O [VIDARABINE] | 75 | 11 | –
